# Experimental data collected from several papers.
# Compare with care: the assays were run in different laboratories.
# CDK14: Cyclin-dependent kinase 14 (CDK14, Homo sapiens, UniProt O94921)
# CDK14 with cyclin Y: Cyclin-dependent kinase 14, with cyclin Y (CDK14, Homo sapiens, UniProt O94921)
SMILES,target,assay,conditions,measurement,result
CCC(=N\O)/C(C)=C/c1ccc(F)cc1,CDK14,"cell-free assay, competition with immobilised ligand",1 µM,remaining binding,91%
COc1cc(Cl)c(C(=O)N[C@@H](CN[C@H]2CC[C@@H](N)CC2)Cc2ccc(C#N)cc2)cc1-c1ccc(CN[C@H](C)c2ccc(C)cc2)o1,CDK14 with cyclin Y,"enzyme activity, inhibitor",1 µM,remaining activity,99%
Nc1ncnc2occ(-c3ccc(NC(=O)Nc4cc(C(F)(F)F)ccc4F)cc3)c12,CDK14,"cell-free assay, inhibitor",20 µM,remaining signal,0.1%
CN1CC(Oc2cnc(C#N)cc2-c2ccn3nc(NC(=O)C4CC4)cc3c2)C1,CDK14 with cyclin Y,"enzyme activity, inhibitor",1 µM,inhibition,-11%
CC1CCCN1c1nccc(-c2cnn3ncccc23)n1 (stereo not drawn),CDK14,binding,1 µM,remaining binding,100%
O=C(Nc1cnn(-c2csc(C(=O)NC3COC3)c2)c1)Nc1ccccc1Cl,CDK14,"enzyme activity, inhibitor",5 µM,remaining activity,107%
Cc1ccc(C(=O)NCc2ccsc2)cc1C#Cc1cn(C(C)C)c2ncnc(N)c12,CDK14 with cyclin Y,"enzyme activity, inhibitor",1 µM,activity vs control,92%
Cc1ccc(C(=O)Nc2ccc(CN3CCN(C)CC3)c(C(F)(F)F)c2)cc1C#Cc1cnc2cccnn12,CDK14,"enzyme activity, inhibitor",23.5 nM,remaining activity,68%
O=[N+]([O-])c1cccc2[nH]c(CNc3nc(N4CCOCC4)nc4c3ncn4-c3ccsc3)nc12,CDK14,"binding, competition with immobilised ligand",10 µM,binding vs control,40%
Cn1nc(C(F)(F)F)cc1-c1cnc(N2CCc3cc(S(=O)(=O)Nc4c(F)cc(Cl)cc4F)cc(N4CCCC4=O)c32)nc1,CDK14,"cell-free assay, competition with immobilised ligand",1 µM,remaining binding,100%
Fc1cccc(-n2cnc3c(NCc4nc5c(F)c(F)ccc5[nH]4)nc(N4CCOCC4)nc32)c1,CDK14,"binding, competition with immobilised ligand",10 µM,binding vs control,55%
Cc1sc(C(=O)NC2COC2)cc1-n1cc(NC(=O)Nc2c(F)cccc2Cl)cn1,CDK14,"enzyme activity, inhibitor",10 µM,remaining activity,100%
